Values after ≈ are worked out from the molar mass of the structure shown.
Tests used:
[1] = system: Mycobacterium kansasii; experiment: Antimycobacterial activity against Mycobacterium kansasii 6509/96 isolate after 21 days; format: functional; conditions: 6509/96, 504 h
Procedure, shortened: (§1)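 MIC in Sula semi-synthetic medium at 37 °C. M. kansasii 6509/96 is a clinical isolate; M. kansasii CNTC My 235/80 comes from the Czech national collection. Compounds were dissolved in DMSO (max. 5% DMSO in water) and tested at 1000, 500, 250, 125, 62, 31, 16, 8, 4, 2 and 1 μmol L⁻¹. MIC was read after 7, 14 and 21 days.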

[2] = system: Mycobacterium tuberculosis; experiment: Antimycobacterial activity against Mycobacterium tuberculosis CNTC My 331/88 ATCC 27294 after 14 days; format: functional; conditions: CNTC My 331/88 ATCC 27294, 336 h
Procedure, shortened: (§2)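 Sula semi-synthetic medium at 37 °C. Compounds were dissolved in DMSO (max. 5% DMSO in water) and added to the medium at 1000, 500, 250, 125, 62, 31, 16, 8, 4, 2 and 1 μmol L⁻¹. MIC was read after 7, 14 and 21 days of incubation at 37 °C. Strains came from the Czech National Collection of Type Cultures.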

[3] = system: Mycobacterium avium; experiment: Antimycobacterial activity against Mycobacterium avium CNTC My 330/88 after 21 days; format: functional; conditions: CNTC My 330/88, 504 h; procedure, shortened: as §2
[4] = system: Mycobacterium kansasii; experiment: Antimycobacterial activity against Mycobacterium kansasii CNTC My 335/80 after 21 days; format: functional; conditions: 504 h; procedure, shortened: as §1
[5] = system: Mycobacterium kansasii; experiment: Antimycobacterial activity against Mycobacterium kansasii CNTC My 335/80 after 14 days; format: functional; conditions: 336 h; procedure, shortened: as §1
[6] = system: Mycobacterium avium; experiment: Antimycobacterial activity against Mycobacterium avium CNTC My 330/88 after 14 days; format: functional; conditions: CNTC My 330/88, 336 h; procedure, shortened: as §2
[7] = system: Mycobacterium kansasii; experiment: Antimycobacterial activity against Mycobacterium kansasii CNTC My 335/80 after 7 days; format: functional; conditions: 168 h; procedure, shortened: as §1
[8] = system: HepG2; experiment: Cytotoxicity against human HepG2 cells by MTT assay; format: cell-based
Procedure, shortened: (§3)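 MTT viability assay in RPMI-1640 without phenol red with 10% FCS and 2 mM L-glutamine, at 37 °C and 5% CO₂. HepG2 seeded at 5×10³ cells/well; fresh human PBMC at 2.0×10⁵ cells/well. After 24 h, cells were exposed overnight in serum-free medium, then given MTT (2 mg mL⁻¹) for 4 h. Formazan dissolved in DMSO, OD540 minus OD620, compared with untreated controls. IC50 taken from dose-response curves; two independent experiments, 4–8 parallels.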

[9] = system: Mycobacterium kansasii; experiment: Antimycobacterial activity against Mycobacterium kansasii 6509/96 isolate after 7 days; format: functional; conditions: 6509/96, 168 h; procedure, shortened: as §1
[10] = system: Mycobacterium tuberculosis; experiment: Antimycobacterial activity against Mycobacterium tuberculosis CNTC My 331/88 ATCC 27294 after 21 days; format: functional; conditions: CNTC My 331/88 ATCC 27294, 504 h; procedure, shortened: as §2
[11] = system: Mycobacterium kansasii; experiment: Antimycobacterial activity against Mycobacterium kansasii 6509/96 isolate after 14 days; format: functional; conditions: 6509/96, 336 h; procedure, shortened: as §1
[12] = Stability of compound in 0.005 M HCl buffer assessed as pseudo-first order rate constant at pH 2.3 by UV-vis spectroscopic analysis; format: physicochemical
Procedure, shortened: (§4)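 Hydrolytic stability followed by diode-array UV-vis at 37 ± 0.1 °C on ca. 5×10⁻⁵ mol L⁻¹ solutions. Ionic strength was set to 1 mol L⁻¹ with KCl; buffer pH was checked with a glass electrode. Spectra recorded over 200–500 nm with time. Pseudo-first-order k_obs was fitted from the absorbance-time curve at 267 nm.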

[13] = Stability of compound in 0.007 M HCl buffer assessed as pseudo-first order rate constant at pH 2.16 by UV-vis spectroscopic analysis; format: physicochemical; procedure, shortened: as §4
[14] = Stability of compound in 0.01 M HCl buffer assessed as pseudo-first order rate constant at pH 2 by UV-vis spectroscopic analysis; format: physicochemical; procedure, shortened: as §4
[15] = Stability of compound in N-Methylmorpholine buffer assessed as pseudo-first order rate constant at pH 7.86 by UV-vis spectroscopic analysis; format: physicochemical; procedure, shortened: as §4
[16] = system: PBMC; experiment: Cytotoxicity against human PBMC by MTT assay; format: cell-based; procedure, shortened: as §3
[17] = Stability of compound in imidazole buffer assessed as pseudo-first order rate constant at pH 7.23 by UV-vis spectroscopic analysis; format: physicochemical; procedure, shortened: as §4
[18] = Stability of compound in 0.001 HCl buffer assessed as pseudo-first order rate constant at pH 3 by UV-vis spectroscopic analysis; format: physicochemical; procedure, shortened: as §4
[19] = Stability of compound in phosphate buffer assessed as pseudo-first order rate constant at pH 5.81 by UV-vis spectroscopic analysis; format: physicochemical; procedure, shortened: as §4
[20] = Stability of compound in TRIS buffer assessed as pseudo-first order rate constant at pH 8.92 by UV-vis spectroscopic analysis; format: physicochemical; procedure, shortened: as §4
[21] = Stability of compound in 0.005 M KOH buffer assessed as pseudo-first order rate constant at pH 11.7 by UV-vis spectroscopic analysis; format: physicochemical; procedure, shortened: as §4
[22] = Selectivity index, ratio of IC50 for human HepG2 cells to MIC for Mycobacterium tuberculosis CNTC My 331/88 ATCC 27294; format: functional
Procedure, shortened: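 HepG2 human hepatoma cells in RPMI-1640 without phenol red with 10% FCS, 2 mM L-glutamine and gentamycin, at 37 °C and 5% CO₂. Seeded at 5×10³ cells/well and grown 24 h, then treated overnight in serum-free medium. Read-out was MTT (4 h), formazan dissolved in DMSO, OD540 minus OD620. IC50 was taken from dose-response curves, two experiments with 4–8 parallels. MIC was measured in Sula medium.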

[23] = Stability of compound in acetate buffer assessed as pseudo-first order rate constant at pH 4.55 by UV-vis spectroscopic analysis; format: physicochemical; procedure, shortened: as §4
[24] = Stability of compound in 0.1 M KOH buffer assessed as pseudo-first order rate constant at pH 13 by UV-vis spectroscopic analysis; format: physicochemical; procedure, shortened: as §4
[25] = Stability of compound in 0.0005 HCl buffer assessed as pseudo-first order rate constant at pH 3.3 by UV-vis spectroscopic analysis; format: physicochemical; procedure, shortened: as §4
[26] = Stability of compound in methoxyacetate buffer assessed as pseudo-first order rate constant at pH 3.35 by UV-vis spectroscopic analysis; format: physicochemical; procedure, shortened: as §4
[27] = Stability of compound in carbonate buffer assessed as pseudo-first order rate constant at pH 9.71 by UV-vis spectroscopic analysis; format: physicochemical; procedure, shortened: as §4

NNC(=O)c1ccncc1 [ISONIAZID]
MIC [1]: 4 µM (≈ 0.549 µg/mL) | MIC [2]: 1 µM (≈ 0.137 µg/mL) | MIC [3]: > 250 µM | MIC [4]: > 250 µM | MIC [5]: > 250 µM | MIC [6]: > 250 µM | MIC [7]: > 250 µM | IC50 [8]: > 1000 µM | MIC [9]: 2 µM (≈ 0.274 µg/mL) | MIC [10]: 1 µM (≈ 0.137 µg/mL) | MIC [11]: 4 µM (≈ 0.549 µg/mL)

O=C(N/N=C/Nc1ccc(Br)c(F)c1)c1ccncc1
Activity [12]: 0.0017 s⁻¹ | MIC [1]: 16 µM (≈ 5.39 µg/mL) | MIC [2]: 1 µM (≈ 0.337 µg/mL) | MIC [3]: 250 µM (≈ 84.3 µg/mL) | Activity [13]: 0.00192 s⁻¹ | MIC [4]: 250 µM (≈ 84.3 µg/mL) | Activity [14]: 0.00285 s⁻¹ | Activity [15]: 0.000012 s⁻¹ | IC50 [16]: 326 µM | Activity [17]: 0.000013 s⁻¹ | Activity [18]: 0.000514 s⁻¹ | Activity [19]: 0.000071 s⁻¹ | Activity [20]: 0.000055 s⁻¹ | Activity [21]: 0.00011 s⁻¹ | Ratio [22]: 162 | MIC [5]: 250 µM (≈ 84.3 µg/mL) | MIC [6]: 250 µM (≈ 84.3 µg/mL) | Activity [23]: 0.000114 s⁻¹ | MIC [7]: 62.5 µM (≈ 21.1 µg/mL) | IC50 [8]: 162 µM | MIC [9]: 8 µM (≈ 2.7 µg/mL) | Activity [24]: 0.0000691 s⁻¹ | Activity [25]: 0.000322 s⁻¹ | Activity [26]: 0.000425 s⁻¹ | MIC [10]: 1 µM (≈ 0.337 µg/mL) | MIC [11]: 8 µM (≈ 2.7 µg/mL) | Activity [27]: 0.0000445 s⁻¹

O=C(N/N=C/Nc1cc(Cl)ccc1O)c1ccncc1
MIC [1]: 32 µM (≈ 9.3 µg/mL) | MIC [2]: 2 µM (≈ 0.581 µg/mL) | MIC [3]: 500 µM (≈ 145 µg/mL) | MIC [4]: 250 µM (≈ 72.7 µg/mL) | IC50 [16]: 75 µM | Ratio [22]: 10.9 | MIC [5]: 250 µM (≈ 72.7 µg/mL) | MIC [6]: 500 µM (≈ 145 µg/mL) | MIC [7]: 125 µM (≈ 36.3 µg/mL) | IC50 [8]: 21.8 µM | MIC [9]: 8 µM (≈ 2.33 µg/mL) | MIC [10]: 2 µM (≈ 0.581 µg/mL) | MIC [11]: 16 µM (≈ 4.65 µg/mL)

O=C(N/N=C/Nc1ccc(Cl)cc1O)c1ccncc1
MIC [1]: 32 µM (≈ 9.3 µg/mL) | MIC [2]: 2 µM (≈ 0.581 µg/mL) | MIC [3]: 500 µM (≈ 145 µg/mL) | MIC [4]: 500 µM (≈ 145 µg/mL) | MIC [5]: 500 µM (≈ 145 µg/mL) | MIC [6]: 250 µM (≈ 72.7 µg/mL) | MIC [7]: 250 µM (≈ 72.7 µg/mL) | MIC [9]: 16 µM (≈ 4.65 µg/mL) | MIC [10]: 4 µM (≈ 1.16 µg/mL) | MIC [11]: 16 µM (≈ 4.65 µg/mL)

O=C(N/N=C/Nc1ccc(F)c(Cl)c1)c1ccncc1
MIC [1]: 32 µM (≈ 9.37 µg/mL) | MIC [2]: 1 µM (≈ 0.293 µg/mL) | MIC [3]: 500 µM (≈ 146 µg/mL) | MIC [4]: > 1000 µM | MIC [5]: 1000 µM (≈ 293 µg/mL) | MIC [6]: 250 µM (≈ 73.2 µg/mL) | MIC [7]: 250 µM (≈ 73.2 µg/mL) | MIC [9]: 16 µM (≈ 4.68 µg/mL) | MIC [10]: 2 µM (≈ 0.585 µg/mL) | MIC [11]: 16 µM (≈ 4.68 µg/mL)

— ChEMBL document CHEMBL1909504, “New series of isoniazid hydrazones linked with electron-withdrawing substituents” (Eur J Med Chem, 2011)
